What was measured:
[1] = biological target: T1, Type-1 angiotensin II receptor (Homo sapiens, UniProt P30556); assay: Displacement of Europium-labeled angiotensin-2 from human AT1 receptor expressed in CHOK1 cell membranes after 120 mins by DELFIA
T1 sequence (P30556 whole entry): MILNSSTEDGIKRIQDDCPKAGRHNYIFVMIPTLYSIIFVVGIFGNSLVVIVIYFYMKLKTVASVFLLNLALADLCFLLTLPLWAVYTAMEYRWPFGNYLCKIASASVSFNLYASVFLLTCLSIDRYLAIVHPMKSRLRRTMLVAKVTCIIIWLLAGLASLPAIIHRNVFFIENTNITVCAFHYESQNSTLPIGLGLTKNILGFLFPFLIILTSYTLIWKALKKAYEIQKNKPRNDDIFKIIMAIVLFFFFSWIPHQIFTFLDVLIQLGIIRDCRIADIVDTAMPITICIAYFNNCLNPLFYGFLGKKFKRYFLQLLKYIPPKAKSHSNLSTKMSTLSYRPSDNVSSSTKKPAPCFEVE

Rattus norvegicus [2] = assay: In vivo antagonist activity at AT1 receptor in Sprague-Dawley rat assessed as inhibition of angiotensin-2-induced pressor response at 3 mg/kg, iv treated for 5 mins at 15 mins post 2 doses of angiotensin-2 treatment at 15 minutes apart followed by ANP treatment and subsequent angiotensin-2 re-challenge after 60 mins relative to control; assay type: functional
How it was run: (§1)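 Rat pharmacodynamic assay with intravenous dosing to exclude oral absorption. AT1 antagonism is read in the same animal as inhibition of the angiotensin-II-evoked pressor response. NEP inhibition is read as potentiation of ANP-induced elevation of urinary cGMP output, relative to vehicle.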

Neprilysin = Neprilysin (Homo sapiens, UniProt P08473); assay: Inhibition of NEP (unknown origin) preincubated for 10 mins followed by fluorogenic substrate addition and measured after 20 mins by fluorescence assay
[3] = biological target: T2, Type-1 angiotensin II receptor (Homo sapiens) (UniProt P30556); assay: Antagonist activity at AT1 receptor (unknown origin) by inositol phosphate accumulation assay relative to control; assay type: functional
T2 sequence (whole entry): T1 sequence (P30556 whole entry)

Rattus norvegicus [4] = assay: In vivo inhibition of NEP in Sprague-Dawley rat assessed as potentiation of ANP-induced elevation of urinary cGMP level at 3 mg/kg, iv treated for 5 mins at 15 mins post 2 doses of angiotensin-2 treatment at 15 minutes apart followed by ANP treatment measured up to 60 mins by EIA relative to control; assay type: functional; how it was run: as §1
[5] = biological target: T3, Type-2 angiotensin II receptor (Homo sapiens, UniProt P50052); assay: Displacement of Europium-labeled angiotensin-2 from human AT2 receptor expressed in CHOK1 cell membranes after 120 mins by DELFIA
T3 sequence (P50052 whole entry): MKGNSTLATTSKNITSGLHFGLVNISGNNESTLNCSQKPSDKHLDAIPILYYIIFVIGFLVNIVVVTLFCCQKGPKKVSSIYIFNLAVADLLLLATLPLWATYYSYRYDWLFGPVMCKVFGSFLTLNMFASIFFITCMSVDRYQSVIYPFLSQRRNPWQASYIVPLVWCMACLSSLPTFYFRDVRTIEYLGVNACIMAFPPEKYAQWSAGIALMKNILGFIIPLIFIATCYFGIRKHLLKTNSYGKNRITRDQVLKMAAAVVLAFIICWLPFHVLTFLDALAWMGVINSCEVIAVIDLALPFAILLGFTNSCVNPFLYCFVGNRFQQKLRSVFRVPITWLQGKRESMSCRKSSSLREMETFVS

[6] = biological target: Angiotensin-converting enzyme (Homo sapiens, UniProt P12821); assay: Inhibition of recombinant human ACE using Mca-BK2 as substrate preincubated for 10 mins followed by fluorogenic substrate addition and measured after 20 mins by fluorescence assay
[7] = biological target: T4, Endothelin-converting enzyme 1 (Homo sapiens, UniProt P42892); assay: Inhibition of recombinant human ECE1
T4 sequence (P42892 whole entry): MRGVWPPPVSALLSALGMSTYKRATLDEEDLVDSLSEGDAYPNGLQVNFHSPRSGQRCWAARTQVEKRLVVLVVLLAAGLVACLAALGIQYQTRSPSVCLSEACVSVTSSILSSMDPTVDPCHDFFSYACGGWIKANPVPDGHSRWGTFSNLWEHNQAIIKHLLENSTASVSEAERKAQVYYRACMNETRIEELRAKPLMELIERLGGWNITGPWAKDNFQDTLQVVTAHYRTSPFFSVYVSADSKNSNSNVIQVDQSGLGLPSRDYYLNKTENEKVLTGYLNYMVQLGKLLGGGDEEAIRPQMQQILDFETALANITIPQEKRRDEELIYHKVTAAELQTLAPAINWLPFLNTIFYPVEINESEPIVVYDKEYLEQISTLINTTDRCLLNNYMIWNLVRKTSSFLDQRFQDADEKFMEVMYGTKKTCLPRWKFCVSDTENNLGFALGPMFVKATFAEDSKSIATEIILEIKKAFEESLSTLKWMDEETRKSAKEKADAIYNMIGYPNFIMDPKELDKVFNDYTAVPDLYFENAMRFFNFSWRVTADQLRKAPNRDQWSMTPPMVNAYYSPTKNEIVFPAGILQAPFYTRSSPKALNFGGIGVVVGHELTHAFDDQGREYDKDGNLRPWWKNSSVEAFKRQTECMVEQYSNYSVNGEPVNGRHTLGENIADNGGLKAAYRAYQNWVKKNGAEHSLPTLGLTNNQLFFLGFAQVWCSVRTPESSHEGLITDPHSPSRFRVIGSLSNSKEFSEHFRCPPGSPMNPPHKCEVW

Rattus norvegicus [8] = assay: Antihypertensive activity in spontaneously hypertensive rat assessed as reduction in mean arterial pressure administered via oral gavage in […] measured up to 24 hrs by telemetry method; assay type: functional
How it was run: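 Conscious spontaneously hypertensive rats, dosed orally. Blood pressure is monitored by telemetry for 24 h after each dose. Sequential escalating doses of 3, 10, 30 and 100 mg/kg are given at 24 h intervals. Efficacy is the peak percent fall in MAP from baseline. Duration is the vehicle-adjusted % change in AUC over 24 h. Statistics: two-way ANOVA with Bonferroni post hoc.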

Rattus norvegicus [9] = assay: Antihypertensive activity in DOCA salt-induced CD-1 rat model of hypertension assessed as reduction in blood pressure administered via oral gavage in ascending cumulative doses […] measured up to 24 hrs by telemetry method; assay type: functional
How it was run: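 Conscious DOCA-salt hypertensive rats, a low-renin model, dosed orally. Reduction in blood pressure is followed over time. ED10 is the dose giving an average 10% reduction in the 24 h average MAP.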

Homo sapiens [10] = species on record: Homo sapiens; assay: Selectivity ratio of Ki for human AT2 receptor to Ki for human AT1 receptor
Homo sapiens [11] = species on record: Homo sapiens; assay: Selectivity ratio of IC50 for recombinant human ECE1 to IC50 for recombinant human NEP
[12] = biological target: aminopeptidase P (Xaa-Pro aminopeptidase, Homo sapiens); assay: Inhibition of APP (unknown origin)

Neprilysin, sequence (P08473 whole entry): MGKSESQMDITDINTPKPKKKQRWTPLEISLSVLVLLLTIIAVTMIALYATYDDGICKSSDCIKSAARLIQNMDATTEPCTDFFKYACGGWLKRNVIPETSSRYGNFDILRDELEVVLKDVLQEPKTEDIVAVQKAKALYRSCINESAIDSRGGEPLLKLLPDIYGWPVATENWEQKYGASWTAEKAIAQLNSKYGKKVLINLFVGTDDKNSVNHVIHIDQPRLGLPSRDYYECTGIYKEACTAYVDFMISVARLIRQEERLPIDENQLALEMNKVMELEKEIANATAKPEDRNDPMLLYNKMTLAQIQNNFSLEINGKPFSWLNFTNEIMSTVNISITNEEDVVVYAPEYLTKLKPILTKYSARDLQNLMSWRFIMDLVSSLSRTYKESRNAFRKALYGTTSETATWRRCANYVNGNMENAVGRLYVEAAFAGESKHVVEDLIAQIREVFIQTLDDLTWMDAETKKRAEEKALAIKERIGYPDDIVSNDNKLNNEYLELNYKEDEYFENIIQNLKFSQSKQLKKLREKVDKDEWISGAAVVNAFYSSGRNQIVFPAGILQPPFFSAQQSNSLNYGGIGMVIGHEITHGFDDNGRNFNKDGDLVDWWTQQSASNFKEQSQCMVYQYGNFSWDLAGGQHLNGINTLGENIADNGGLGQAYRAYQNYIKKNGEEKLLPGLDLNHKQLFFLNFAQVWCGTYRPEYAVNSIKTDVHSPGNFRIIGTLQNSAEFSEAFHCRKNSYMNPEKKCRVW
Angiotensin-converting enzyme, sequence (P12821 whole entry): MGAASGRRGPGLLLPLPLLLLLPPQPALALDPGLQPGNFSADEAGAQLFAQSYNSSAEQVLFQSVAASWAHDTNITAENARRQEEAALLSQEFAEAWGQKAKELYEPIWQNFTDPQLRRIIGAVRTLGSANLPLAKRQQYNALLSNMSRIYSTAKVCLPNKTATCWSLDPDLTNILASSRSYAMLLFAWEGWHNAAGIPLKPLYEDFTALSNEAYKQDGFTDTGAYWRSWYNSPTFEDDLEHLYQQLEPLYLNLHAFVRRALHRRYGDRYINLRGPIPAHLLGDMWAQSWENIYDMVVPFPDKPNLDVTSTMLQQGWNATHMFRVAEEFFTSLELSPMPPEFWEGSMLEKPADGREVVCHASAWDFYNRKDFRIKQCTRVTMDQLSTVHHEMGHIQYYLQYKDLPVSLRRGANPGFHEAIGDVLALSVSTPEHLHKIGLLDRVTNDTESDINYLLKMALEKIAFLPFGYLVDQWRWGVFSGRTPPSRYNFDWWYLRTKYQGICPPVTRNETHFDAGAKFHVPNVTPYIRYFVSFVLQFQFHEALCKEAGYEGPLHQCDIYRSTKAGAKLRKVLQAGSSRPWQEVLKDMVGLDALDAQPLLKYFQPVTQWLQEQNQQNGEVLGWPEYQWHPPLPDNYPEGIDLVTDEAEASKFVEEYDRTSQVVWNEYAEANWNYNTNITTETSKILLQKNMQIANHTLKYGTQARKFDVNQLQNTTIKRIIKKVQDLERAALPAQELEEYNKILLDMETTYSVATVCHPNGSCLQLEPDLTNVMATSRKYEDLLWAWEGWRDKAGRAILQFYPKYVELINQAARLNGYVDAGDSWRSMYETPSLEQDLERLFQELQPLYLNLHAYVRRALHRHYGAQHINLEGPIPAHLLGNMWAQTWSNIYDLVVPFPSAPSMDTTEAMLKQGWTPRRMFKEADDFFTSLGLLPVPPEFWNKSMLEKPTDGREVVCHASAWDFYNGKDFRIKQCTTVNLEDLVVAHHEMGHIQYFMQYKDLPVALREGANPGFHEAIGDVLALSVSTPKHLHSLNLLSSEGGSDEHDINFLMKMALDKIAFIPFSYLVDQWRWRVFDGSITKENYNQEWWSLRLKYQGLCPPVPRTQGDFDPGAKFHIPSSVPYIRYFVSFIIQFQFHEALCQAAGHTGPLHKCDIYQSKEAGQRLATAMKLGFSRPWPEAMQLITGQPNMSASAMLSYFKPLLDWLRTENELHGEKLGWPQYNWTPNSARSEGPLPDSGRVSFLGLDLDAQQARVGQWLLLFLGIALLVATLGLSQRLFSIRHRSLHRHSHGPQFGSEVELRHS

Compound | Ki [1] [nM] | inhibition in vivo at 3 mg/kg (Rattus norvegicus [2]) [%] | other results
CCCCc1nc(Cl)c(CNC(=O)C(CS)Cc2ccccc2)n1Cc1ccc(-c2ccccc2C(=O)O)cc1 (racemic) | 79.4 |  | 
CCCOc1nc(CC)c(CNC(=O)[C@@H](S)CC(C)C)n1Cc1ccc(-c2ccccc2C(=O)O)cc1 | 20 | 23 | 
CCCCc1nc(Cl)c(CO)n1Cc1ccc(-c2ccccc2-c2nn[nH]n2)cc1 [LOSARTAN] |  |  | IC50 (Neprilysin): > 10 µM
CCCCc1nc(C)c(CNC(=O)[C@@H](S)CC(C)C)n1Cc1ccc(-c2ccccc2C(=O)O)cc1 | 200 |  | 
CCCCc1nc(Cl)c(CNC(=O)C(CS)CC2CC2)n1Cc1ccc(-c2ccccc2C(=O)O)cc1 (racemic) | 31.6 |  | 
CCOc1nc(CC)c(CNC(=O)[C@@H](CS)CC(C)C)n1Cc1ccc(-c2ccccc2C(=O)O)cc1F | 0.794 | 85 | 
CCCCc1nc(CC)c(CNC(=O)[C@@H](CS)CC(C)C)n1Cc1ccc(-c2ccccc2C(=O)O)cc1 | 5.01 | 68 | 
CCCCc1nc(Cl)c(CNC(=O)C(CS)CCCC)n1Cc1ccc(-c2ccccc2C(=O)O)cc1 (racemic) | 126 |  | 
CCOc1nc(CC)c(CNC(=O)[C@@H](S)CC(C)C)n1Cc1ccc(-c2ccccc2C(=O)O)c(F)c1 | 5.01 | 57 | 
CCCCc1nc(Cl)c(CNC(=O)C(CS)CC(C)C)n1Cc1ccc(-c2ccccc2-c2nnn[nH]2)cc1 (racemic) | 10 |  | 
CCCCc1nc(C2CC2)c(CNC(=O)[C@@H](CS)CC(C)C)n1Cc1ccc(-c2ccccc2C(=O)O)cc1 | 6.31 | 55 | 
CCCCc1nc(Cl)c(CNC(=O)C(CS)Cc2ccc3ccccc3c2)n1Cc1ccc(-c2ccccc2C(=O)O)cc1 (racemic) | 158 |  | 
CCCCc1nc(Cl)c(CNC(=O)C(CS)Cc2cccc3ccccc23)n1Cc1ccc(-c2ccccc2C(=O)O)cc1 (racemic) | 398 |  | 
CCCCc1nc(Cl)c(CO)n1Cc1ccc(-c2ccccc2-c2nnn[nH]2)cc1 [LOSARTAN] |  | 67 | % IP accumulation [3]: 87%
CCOc1nc(CC)c(CNC(=O)[C@@H](S)CC(C)C)n1Cc1ccc(-c2ccccc2C(=O)O)cc1 | 6.31 | 57 | 
CCCCc1nc(Cl)c(CNC(=O)C(CS)CC(CC)CC)n1Cc1ccc(-c2ccccc2C(=O)O)cc1 (racemic) | 50.1 |  | 
CCCCc1nc(Cl)c(CNC(=O)C(CS)CC2CCCC2)n1Cc1ccc(-c2ccccc2C(=O)O)cc1 (racemic) | 50.1 |  | 
CCCCc1nc(CC)c(CNC(=O)[C@@H](S)CC(C)C)n1Cc1ccc(-c2ccccc2C(=O)O)cc1 | 39.8 | 18 | 
CCCCc1nc(Cl)c(CNC(=O)C(CS)C(C)C)n1Cc1ccc(-c2ccccc2C(=O)O)cc1 (racemic) | 126 |  | 
CCCCc1nc(Cl)c(CNC(=O)C(CS)Cc2ccc(-c3ccccc3)cc2)n1Cc1ccc(-c2ccccc2C(=O)O)cc1 (racemic) | 398 |  | 
CCCOc1nc(CC)c(CNC(=O)[C@@H](CS)CC(C)C)n1Cc1ccc(-c2ccccc2C(=O)O)cc1 | 2.51 | 65 | 

Compound | Ki [1] [nM] | inhibition in vivo at 3 mg/kg (Rattus norvegicus [2]) [%] | other results
CCCCc1nc(Cl)c(CNC(=O)CNC(=O)C(CS)Cc2ccccc2)n1Cc1ccc(-c2ccccc2-c2nnn[nH]2)cc1 (racemic) | 10 |  | 
CCCCc1nc(Cl)c(CNC(=O)C(CS)C(C)CC)n1Cc1ccc(-c2ccccc2C(=O)O)cc1 (racemic) | 631 |  | 
CCCCc1nc(CC(C)C)c(CNC(=O)[C@@H](CS)CC(C)C)n1Cc1ccc(-c2ccccc2C(=O)O)cc1 | 7.94 |  | 
CCCCc1nc(CC(C)C)c(CNC(=O)[C@@H](S)CC(C)C)n1Cc1ccc(-c2ccccc2C(=O)O)cc1 | 31.6 | 32 | 
CCCCc1nc(Cl)c(CNC(=O)C(CS)CC2CCCCC2)n1Cc1ccc(-c2ccccc2C(=O)O)cc1 (racemic) | 251 |  | 
CCCCc1nc(Cl)c(CNC(=O)C(CS)C(C)c2ccccc2)n1Cc1ccc(-c2ccccc2C(=O)O)cc1 (racemic) | 79.4 |  | 
O=C(O)CNC(=O)C(CS)Cc1ccccc1 (configuration not stated) [THIORPHAN] | > 10000 |  | 
CCCCc1nc(C)c(CNC(=O)[C@@H](CS)CC(C)C)n1Cc1ccc(-c2ccccc2C(=O)O)cc1 | 50.1 |  | 
CCCCc1nc(Cl)c(CNC(=O)[C@H](CS)CC(C)C)n1Cc1ccc(-c2ccccc2C(=O)O)cc1 | 100 |  | 
CCOc1nc(CC)c(CNC(=O)[C@@H](CS)CC(C)C)n1Cc1ccc(-c2ccccc2C(=O)O)c(F)c1 | 1.26 |  | 
CCCCc1nc(Cl)c(CNC(=O)C(CS)Cc2ccccc2)n1Cc1ccc(-c2ccccc2-c2nnn[nH]2)cc1 (racemic) | 15.8 |  | 
CCCCc1nc(C2CC2)c(CNC(=O)[C@@H](S)CC(C)C)n1Cc1ccc(-c2ccccc2C(=O)O)cc1 | 31.6 | 5 | 
CCCCc1nc(Cl)c(CNC(=O)[C@@H](S)CC(C)C)n1Cc1ccc(-c2ccccc2C(=O)O)cc1 | 63.1 |  | 
CCOc1nc(CC)c(CNC(=O)[C@@H](S)CC(C)C)n1Cc1ccc(-c2ccccc2C(=O)O)cc1F | 1.26 | 76 | fold change (FC) (Rattus norvegicus [4]): 3.5; Ki [5]: 2510 nM; IC50 [6]: > 10 µM; IC50 [7]: 79.4 nM; Activity (Rattus norvegicus [8]): Dose-dependent effect; ED10 (Rattus norvegicus [8]): 13 mg/kg; Activity (Rattus norvegicus [9]): Dose-dependent effect; ED10 (Rattus norvegicus [9]): 44 mg/kg; Ratio Ki (Homo sapiens [10]): 2000; Ratio IC50 (Homo sapiens [11]): 120; % IP accumulation [3]: < 5%; IC50 [12]: > 10 µM
CCOc1nc(CC)c(CNC(=O)[C@@H](S)CC(C)C)n1Cc1cc(F)c(-c2ccccc2C(=O)O)cc1F | 5.01 |  | 
CCCCc1nc(Cl)c(CNC(=O)C(CS)CC(C)C)n1Cc1ccc(-c2ccccc2C(=O)O)cc1 (racemic) | 39.8 |  | 
CCCCc1nc(Cl)c(CNC(=O)C(CS)CCC(C)C)n1Cc1ccc(-c2ccccc2C(=O)O)cc1 (racemic) | 126 |  | 
CCOc1nc(CC)c(CNC(=O)[C@@H](CS)CC(C)C)n1Cc1ccc(-c2ccccc2C(=O)O)cc1 | 1.26 | 67 | 
CCCCc1nc(Cl)c(CNC(=O)[C@H](S)CC(C)C)n1Cc1ccc(-c2ccccc2C(=O)O)cc1 | 126 |  | 
CCCCc1nc(Cl)c(CNC(=O)[C@@H](CS)CC(C)C)n1Cc1ccc(-c2ccccc2C(=O)O)cc1 | 15.8 | 11 | 
